Usually AC50 stands for the concentration at which the activity in the assay is half-maximal.

Records with an inconclusive call do not appear. Calls of active or inactive are those of the source.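 Rule for the calls: active = compounds lowering viability signal with fitted half-maximal potency within ten times the top dose, in every repeat run; inconclusive = repeat runs disagree, or weak flat or poorly fitted curves; inactive = every run inactive, including flat or rising signals.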

One experiment concerns HMLE_shECad breast CSC viability, CellTiter-Glo, 72 h. Kind of experiment: viability loss in HMLE_shECad cells, dose response, cell-based, CellTiter-Glo luminescence, powder samples, set 4 (AID 504449).
Details: not given
Summed up: (§1)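 System: HMLE_shECad cells, E-cadherin knockdown, EMT-induced breast cancer stem cell model; quantity: 2000 cells/well; incubation: ≥4 h cell settling at 37 °C, ~70-74 h compound exposure; signal: CellTiter-Glo luminescence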
(ATP-based viability assays read luminescence as a measure of living cells.)
As to `O=C(N/N=C/c1ccc[nH]1)C1CC1c1ccccc1` (stereo not given), the half-maximal activity concentration (AC50) was 12.9 µM. With `Cc1csc(NC(=O)c2ccc(COc3cccc(F)c3)o2)n1`, the half-maximal activity concentration (AC50) is 10.1 µM. In the case of `O=C(Nc1nc2cccc(Cl)c2s1)c1ccc(COc2ccccc2)o1`, the AC50 is 4.49 µM.

Consider `Cc1csc(NC(=O)c2ccc(COc3cccc(C#N)c3)o2)n1`, for which the AC50 was 2.07 µM.

In the case of `Cc1cccc(OCC(=O)N/N=C/c2ccc[nH]2)c1C`, the AC50 was 24.6 µM. Still for that read-out and setting: under `O=C(COc1ccc(Br)cc1)N/N=C/c1ccc[nH]1` stands 15.3 µM; under `COc1cccc(OCc2ccc(C(=O)Nc3nc(C)cs3)o2)c1`, 0.081 µM. For the compound `Cc1ccc(C)c(OCC(=O)N/N=C/c2ccc[nH]2)c1`, the concentration at half-maximal activity (AC50) was 9.05 µM. Take `COc1ccc(OCc2ccc(C(=O)Nc3nc(C)cs3)o2)cc1`: the concentration at half-maximal activity (AC50) is 29.4 µM.

Take `O=C(COc1ccc(Cl)cc1Br)N/N=C/c1ccc[nH]1`: the AC50 was 3.16 µM. Still for that read-out and setting: under `Cc1csc(NC(=O)c2ccc(COc3ccc(F)cc3)o2)n1` stands 5.65 µM; under `Cc1csc(NC(=O)c2ccc(COc3ccccc3OC(F)(F)F)o2)n1`, 0.24 µM; under `CC(C)c1ccc(/C=C/C(=O)Nc2nccn2C)cc1`, 4.65 µM. Still for that read-out and setting: next, `Cc1csc(NC(=O)c2ccc(COc3ccccc3C(F)(F)F)o2)n1`: 0.065 µM; `COc1ccccc1OCc1ccc(C(=O)Nc2nc(C)cs2)o1`: 1.63 µM; `CC(C)(C)c1ccc(C2CC2C(=O)N/N=C/c2ccc[nH]2)cc1` (stereo not given): 0.787 µM.

Regarding `O=C(CSc1cc(Cl)ccc1Cl)N/N=C/c1ccc[nH]1`, the half-maximal activity concentration (AC50) was 2.27 µM. Still for that read-out and setting: under `Cc1csc(NC(=O)c2ccc(COc3ccc(Cl)cc3)o2)n1` stands 2.82 µM. Still for that read-out and setting: next, `Cc1csc(NC(=O)c2ccc(COc3ccc(C#N)cc3)o2)n1`: 11.5 µM; `Cc1csc(NC(=O)c2ccc(COc3cccc(OC(F)(F)F)c3)o2)n1`: 0.439 µM.

As to `Cc1csc(NC(=O)c2ccc(COc3ccccc3F)o2)n1`, the AC50 was 0.019 µM. Same read-out and setting: next, `Cc1csc(NC(=O)c2ccc(COc3ccccc3Cl)o2)n1`: 0.045 µM.

Consider `Cc1csc(NC(=O)c2ccc(COc3cccc(C(F)(F)F)c3)o2)n1`, for which the AC50 is 1.57 µM. Regarding `Cc1ccc(/C=C/C(=O)NC2=NCCS2)cc1`, the concentration at half-maximal activity (AC50) was 16 µM.

Consider `CC(C)c1ccc(/C=C/C(=O)Nc2ccccn2)cc1`, for which the AC50 is 25.5 µM. Regarding `CC(C)c1ccc(/C=C/C(=O)Nc2nccs2)cc1`, the AC50 was 3.54 µM. As to `CC[C@@H](C(=O)O)C1CC[C@H](C)C([C@@H](C)[C@H](O)[C@H](C)C(=O)[C@H](CC)C2O[C@]3(C=C[C@@H](O)[C@]4(CC[C@@](C)(C5CC[C@](O)(CC)[C@H](C)O5)O4)O3)[C@H](C)C[C@@H]2C)O1` (stereo not given in full), the half-maximal activity concentration (AC50) was 0.01 µM. Take `O=C(N/N=C/c1ccc[nH]1)C1COc2cc3ccccc3cc2O1` (stereo not given): the AC50 was 4.2 µM.

In the case of `CC(C)c1ccc(/C=C/C(=O)Nc2nncs2)cc1`, the AC50 was 13.6 µM. With `Cc1csc(NC(=O)c2ccc(COc3ccccc3C#N)o2)n1`, the AC50 is 0.917 µM. On the same count and under the same terms, under `O=C(/C=C/c1cccc(Cl)c1)NC1=NCCS1` stands 15 µM; under `O=C(COc1ccc2ccccc2c1Br)N/N=C/c1ccc[nH]1`, 1.11 µM; under `Cc1csc(NC(=O)c2ccc(COc3ccc(OC(F)(F)F)cc3)o2)n1`, 3.16 µM. Same read-out and setting: next, `CC(C)c1ccc(/C=C/C(=O)N(C)Cc2ccccc2)cc1`: 19.2 µM; `Cc1csc(NC(=O)c2ccc(COc3cccc(Cl)c3)o2)n1`: 0.572 µM. Same read-out and setting: next, `Cc1csc(NC(=O)c2ccc(COc3ccc(C(F)(F)F)cc3)o2)n1`: 2.01 µM.

System in another experiment: not listed separately
The experiment is described as above. The following applies: HMLE_shECad breast CSC viability, CellTiter-Glo, 72 h; at 30 µM (top of the series). Summed up: as §1
Take `CC(C)c1ccc(/C=C/C(=O)N2CCOCC2)cc1`: the activity change, negative = inhibition was 17.8% (inactive).

With `Cc1cc(C)c(/C=N/NC(=O)COc2c(Cl)cc(Cl)cc2Cl)[nH]1`, the activity change, negative = inhibition was -14.5% (inactive). On the same count and under the same terms, under `Cn1ccnc1NC(=O)c1ccc(COc2ccccc2)o1` stands -15.5% (inactive); under `C(=C\c1ccccc1)/CNC1=NCCS1`, 10.6% (inactive); under `O=S(=O)(/C=C/c1ccccc1)NC1=NCCS1`, 14.4% (inactive). On the same count and under the same terms, under `O=C(Nc1ccccn1)c1ccc(COc2ccccc2)o1` stands -28.5% (inactive); under `O=C(COc1ccc(Cl)cc1Cl)N/N=C/c1ccn[nH]1`, 1.84% (inactive); under `O=C(/C=C/c1ccc(C(F)(F)F)cc1)NC1=NCCS1`, -1.72% (inactive). On to `O=C(COc1c(Cl)cc(Cl)cc1Cl)N/N=C/c1ccn[nH]1`, for which the activity change, negative = inhibition is 6.67% (inactive). Still for that read-out and setting: under `Cc1csc(NC(=O)c2ccc(CO)o2)n1` stands -1.83% (inactive); under `O=C(c1ccc(COc2ccccc2)o1)N1CCOCC1`, 2% (inactive). Still for that read-out and setting: under `O=C(NC1=NCCS1)/C(F)=C/c1ccccc1` stands 10.8% (inactive). `C/C(=C\c1ccccc1)C(=O)NC1=NCCS1`: the activity change, negative = inhibition is 8.28% (inactive). In the case of `Cc1ccc2cc(C(=O)NC3=NCCS3)n(C)c2c1`, the activity change, negative = inhibition is -17.3% (inactive). Consider `COc1ccccc1OCC(=O)N/N=C/c1ccc[nH]1`, for which the activity change, negative = inhibition was 9.18% (inactive). For the compound `COc1cccc(/C=C/C(=O)NC2=NCCS2)c1`, the activity change, negative = inhibition is -21% (inactive). On to `O=C(Nc1nccs1)c1ccc(COc2ccccc2)o1`, for which the activity change, negative = inhibition was 6.69% (inactive). As for `CC(C)c1ccc(/C=C/C(=O)NCc2ccccc2)cc1`, the activity change, negative = inhibition is -6.44% (inactive). Regarding `O=C(N/N=C/c1ccn[nH]1)c1cc2ccccc2o1`, the activity change, negative = inhibition is 26.2% (inactive).

The values are drawn from PubChem BioAssay AID504449 (Broad Institute, 2011).
